≈ marks a conversion by molar mass, not a printed value.
molecular target: T1, Peroxisome proliferator-activated receptor alpha (Homo sapiens, UniProt Q07869); test: Antagonist activity at human PPAR-alpha assessed as inhibition of GW7647-induced effect after overnight incubation by cell-based luciferase reporter gene assay; details: not given
T1 sequence (Q07869 whole entry): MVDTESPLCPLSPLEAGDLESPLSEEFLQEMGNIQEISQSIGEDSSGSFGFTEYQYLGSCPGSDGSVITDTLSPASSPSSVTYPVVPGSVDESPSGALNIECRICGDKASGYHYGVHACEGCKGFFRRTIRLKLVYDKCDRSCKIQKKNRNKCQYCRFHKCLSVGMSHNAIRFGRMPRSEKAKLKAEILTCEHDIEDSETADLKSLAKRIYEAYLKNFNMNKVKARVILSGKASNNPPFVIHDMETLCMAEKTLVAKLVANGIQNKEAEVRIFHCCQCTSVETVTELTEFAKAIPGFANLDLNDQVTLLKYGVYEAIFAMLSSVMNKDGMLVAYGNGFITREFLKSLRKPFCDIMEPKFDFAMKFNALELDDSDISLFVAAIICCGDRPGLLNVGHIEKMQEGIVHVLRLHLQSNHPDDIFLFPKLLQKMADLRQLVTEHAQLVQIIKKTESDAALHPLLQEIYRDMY

In order of rising IC50:
1. CCn1c(CCCc2ccc(OC(C)(C)C(=O)NS(=O)(=O)c3ccc(C)cc3)cc2)nn(Cc2ccc(C(C)(C)C)cc2)c1=O  2.8 nM
2. CCn1c(CCCc2ccc(OC(C)(C)C(=O)NS(=O)(=O)C3CCCCC3)cc2)nn(Cc2ccc(C(C)(C)C)cc2)c1=O  3 nM
3. CCn1c(CCCc2ccc(OC(C)(C)C(=O)NS(=O)(=O)C3CC3)cc2)nn(Cc2ccc(C(C)(C)C)cc2)c1=O  6.6 nM
4. CCn1c(CCCc2ccc(OC(C)(C)C(=O)NS(=O)(=O)c3ccc(C(C)C)cc3)cc2)nn(Cc2ccc(C(C)(C)C)cc2)c1=O  13 nM
5. CCn1c(CCCc2ccc(-c3ccc(NS(=O)(=O)c4ccccc4)cc3)cc2)nn(Cc2ccc(C(C)(C)C)cc2)c1=O  21 nM
6. CCn1c(CCCc2ccc(OC(C)(C)C(=O)NS(=O)(=O)c3ccc(C(F)(F)F)cc3)cc2)nn(Cc2ccc(C(C)(C)C)cc2)c1=O  34 nM
7. CCn1c(CCCc2ccc(OC(C)(C)C(=O)NS(=O)(=O)c3ccoc3)cc2)nn(Cc2ccc(C(C)(C)C)cc2)c1=O  78 nM
8. CCn1c(CCCc2ccc(-c3ccc(NS(C)(=O)=O)cn3)cc2)nn(Cc2ccc(C(C)(C)C)cc2)c1=O  113 nM
9. CCn1c(CCCc2ccc(-c3ncc(NS(=O)(=O)c4ccccc4)cn3)cc2)nn(Cc2ccc(C(C)(C)C)cc2)c1=O  114 nM
10. CCn1c(CCCc2ccc(-c3ccc(NS(=O)(=O)c4ccccc4)nc3)cc2)nn(Cc2ccc(C(C)(C)C)cc2)c1=O  122 nM

system: not listed separately; test: Solubility of the compound in aqueous buffer at pH 7.4 after 24 hrs by LC-MS/MS analysis; format: physicochemical; details: not given
How it was run: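 Compound from a 10 mM DMSO stock was added to pH 7.4 buffer, vortexed 2 min, then shaken on an orbital shaker for 24 h at room temperature. Samples were then vacuum-filtered through a polycarbonate membrane before measurement.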

In order of falling solubility at 24 h:
1. CCn1c(CCCc2ccc(-c3ccc(NS(C)(=O)=O)cn3)cc2)nn(Cc2ccc(C(C)(C)C)cc2)c1=O  0.423 µM (≈ 0.232 µg/mL)
2. CCn1c(CCCc2ccc(-c3ncc(NS(=O)(=O)c4ccccc4)cn3)cc2)nn(Cc2ccc(C(C)(C)C)cc2)c1=O  0.091 µM (≈ 0.0556 µg/mL)
3. CCn1c(CCCc2ccc(-c3ccc(NS(=O)(=O)c4ccccc4)cc3)cc2)nn(Cc2ccc(C(C)(C)C)cc2)c1=O  0.018 µM (≈ 0.011 µg/mL)
4. CCn1c(CCCc2ccc(-c3ccc(NS(=O)(=O)c4ccccc4)nc3)cc2)nn(Cc2ccc(C(C)(C)C)cc2)c1=O  0.014 µM (≈ 0.00854 µg/mL)

system: not listed separately; test: Metabolic stability in mouse plasma assessed as compound remaining at 1 uM after 30 mins by LC-MS/MS analysis; format: ADME, cell-free; details: read-out: Stability
How it was run: (§1)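 A 30 mM DMSO stock was diluted to 100 µM in acetonitrile, then spiked into thawed mouse plasma (1 µM final) and incubated at 37 °C. Aliquots were precipitated in acetonitrile containing buspirone, shaken 5 min and centrifuged at 4000g for 10 min. Supernatant was analysed by LC-MS/MS. Percent remaining = concentration at each time / t0 concentration × 100; mean of at least three experiments.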

In order of falling remaining at 0.5 h, 1 µM:
1. CCn1c(CCCc2ccc(OC(C)(C)C(=O)NS(=O)(=O)c3ccc(C(F)(F)F)cc3)cc2)nn(Cc2ccc(C(C)(C)C)cc2)c1=O  103%
2. CCn1c(CCCc2ccc(OC(C)(C)C(=O)NS(=O)(=O)c3ccc(C(C)C)cc3)cc2)nn(Cc2ccc(C(C)(C)C)cc2)c1=O  89.5%
3. CCn1c(CCCc2ccc(OC(C)(C)C(=O)NS(=O)(=O)c3ccoc3)cc2)nn(Cc2ccc(C(C)(C)C)cc2)c1=O  75.4%
4. CCn1c(CCCc2ccc(OC(C)(C)C(=O)NS(=O)(=O)c3ccc(C)cc3)cc2)nn(Cc2ccc(C(C)(C)C)cc2)c1=O  73.1%
5. CCn1c(CCCc2ccc(OC(C)(C)C(=O)NS(=O)(=O)C3CCCCC3)cc2)nn(Cc2ccc(C(C)(C)C)cc2)c1=O  60.5%
6. CCn1c(CCCc2ccc(OC(C)(C)C(=O)NS(=O)(=O)c3ccccc3)cc2)nn(Cc2ccc(C(C)(C)C)cc2)c1=O  6.7%
7. CCn1c(CCCc2ccc(OC(C)(C)C(=O)NS(=O)(=O)C3CC3)cc2)nn(Cc2ccc(C(C)(C)C)cc2)c1=O  1.7%

system: not listed separately; test: Metabolic stability in mouse plasma assessed as compound remaining at 1 uM after 60 mins by LC-MS/MS analysis; format: ADME, cell-free; details: read-out: Stability; how it was run: as §1

In order of falling remaining at 1 h, 1 µM:
1. CCn1c(CCCc2ccc(OC(C)(C)C(=O)NS(=O)(=O)c3ccc(C(F)(F)F)cc3)cc2)nn(Cc2ccc(C(C)(C)C)cc2)c1=O  105%
2. CCn1c(CCCc2ccc(OC(C)(C)C(=O)NS(=O)(=O)c3ccc(C(C)C)cc3)cc2)nn(Cc2ccc(C(C)(C)C)cc2)c1=O  81.9%
3. CCn1c(CCCc2ccc(OC(C)(C)C(=O)NS(=O)(=O)c3ccoc3)cc2)nn(Cc2ccc(C(C)(C)C)cc2)c1=O  66.6%
4. CCn1c(CCCc2ccc(OC(C)(C)C(=O)NS(=O)(=O)c3ccc(C)cc3)cc2)nn(Cc2ccc(C(C)(C)C)cc2)c1=O  63.7%
5. CCn1c(CCCc2ccc(OC(C)(C)C(=O)NS(=O)(=O)C3CCCCC3)cc2)nn(Cc2ccc(C(C)(C)C)cc2)c1=O  43.6%
6. CCn1c(CCCc2ccc(OC(C)(C)C(=O)NS(=O)(=O)c3ccccc3)cc2)nn(Cc2ccc(C(C)(C)C)cc2)c1=O  0.7%
7. CCn1c(CCCc2ccc(OC(C)(C)C(=O)NS(=O)(=O)C3CC3)cc2)nn(Cc2ccc(C(C)(C)C)cc2)c1=O  0.1%

system: Plasma; test: (§2) Metabolic stability in mouse plasma assessed as compound remaining at 1 uM after 24 hrs by LC-MS/MS analysis; format: ADME, cell-free; details: 24 h, 1 µM; how it was run: as §1

In order of falling Stability:
1. CCn1c(CCCc2ccc(-c3ccc(NS(=O)(=O)c4ccccc4)nc3)cc2)nn(Cc2ccc(C(C)(C)C)cc2)c1=O  128.7%
2. CCn1c(CCCc2ccc(-c3ccc(NS(=O)(=O)c4ccccc4)cc3)cc2)nn(Cc2ccc(C(C)(C)C)cc2)c1=O  124.7%

system: not listed separately; test: as §2; format: ADME, cell-free; details: read-out: Stability; how it was run: as §1

In order of falling remaining at 24 h, 1 µM:
1. CCn1c(CCCc2ccc(-c3ncc(NS(=O)(=O)c4ccccc4)cn3)cc2)nn(Cc2ccc(C(C)(C)C)cc2)c1=O  119%
2. CCn1c(CCCc2ccc(-c3ccc(NS(C)(=O)=O)cn3)cc2)nn(Cc2ccc(C(C)(C)C)cc2)c1=O  105%
3. CCn1c(CCCc2ccc(OC(C)(C)C(=O)NS(=O)(=O)c3ccc(C(F)(F)F)cc3)cc2)nn(Cc2ccc(C(C)(C)C)cc2)c1=O  53.7%
4. CCn1c(CCCc2ccc(OC(C)(C)C(=O)NS(=O)(=O)c3ccc(C(C)C)cc3)cc2)nn(Cc2ccc(C(C)(C)C)cc2)c1=O  2.7%

From ChEMBL document CHEMBL3259631, “Identification of the first potent, selective and bioavailable PPARα antagonist” (Bioorg Med Chem Lett, 2014)
